Data reported in ChEMBL document CHEMBL1126031, “1,2,3-trisubstituted cyclopropanes as conformationally restricted peptide isosteres: application to the design and synthesis of novel renin inhibitors” (J Med Chem, 1992).
pIC50: −log10 of the molar value.

How the values were obtained:
Renin [1] = molecular target: T1, Renin (Homo sapiens, UniProt P00797); experiment: In vitro inhibition of purified human renin at a pH of 6.0.
T1 sequence (P00797 whole entry): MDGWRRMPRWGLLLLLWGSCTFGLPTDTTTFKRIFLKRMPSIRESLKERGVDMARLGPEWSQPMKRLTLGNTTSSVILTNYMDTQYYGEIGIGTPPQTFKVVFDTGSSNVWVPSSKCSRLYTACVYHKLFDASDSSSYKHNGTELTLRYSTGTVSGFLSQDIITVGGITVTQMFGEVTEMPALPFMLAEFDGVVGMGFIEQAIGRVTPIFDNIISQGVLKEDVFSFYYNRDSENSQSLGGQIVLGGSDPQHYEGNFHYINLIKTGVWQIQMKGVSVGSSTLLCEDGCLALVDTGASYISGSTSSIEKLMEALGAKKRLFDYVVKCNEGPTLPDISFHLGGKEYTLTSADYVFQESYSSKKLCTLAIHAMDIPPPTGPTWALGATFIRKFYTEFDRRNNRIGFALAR
Method in brief: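 Purified human renin, assayed at pH 6.0 by a procedure from earlier work.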

Renin [2] = molecular target: T1, Renin; experiment: In vitro potency against human plasma renin at pH 7.4; format: cell-free
Method in brief: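 Renin in human plasma, assayed at pH 7.4 by a procedure from earlier work.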

[3] = Half life of the compound
Renin (Homo sapiens) = molecular target: T2, Renin (Homo sapiens) (UniProt P00797); experiment: In vitro potency to inhibit human plasma renin at a pH of 7.4 and at 1*10e-6 M concentration; format: cell-free
T2 sequence (whole entry): T1 sequence (P00797 whole entry)

Compound | pIC50 (Renin [1]) | pIC50 (Renin [2]) | half-life [3] [h] | inhibition (Renin (Homo sapiens)) [%]
CC(C)C[C@H](O)[C@H](O)[C@H](CC1CCCCC1)NC(=O)[C@H](Cc1cscn1)NC(=O)[C@@H]1[C@@H](C(=O)N2CCOCC2)[C@@H]1c1ccccc1 | 6.92 | – | – | –
CC(C)C[C@H]1[C@H](C(=O)N[C@@H](Cc2cscn2)C(=O)N[C@@H](CC2CCCCC2)[C@@H](O)[C@@H](O)CC(C)C)[C@H]1C(=O)N1CCOCC1 | 7.36 | – | – | –
CC(C)C[C@H](O)[C@H](O)[C@H](CC1CCCCC1)NC(=O)[C@H](Cc1cscn1)NC(=O)[C@@H]1[C@@H](Cc2ccccc2)[C@H]1C(=O)N1CCOCC1 | 7.60 | < 6.00 | – | 30
CC(C)C[C@H](O)[C@H](O)[C@H](CC1CCCCC1)NC(=O)[C@H](Cc1cscn1)NC(=O)[C@H]1[C@H](C(=O)N2CCOCC2)[C@H]1c1ccccc1 | 6.70 | – | – | –
CC(C)C[C@H](O)[C@H](O)[C@H](CC1CCCCC1)NC(=O)[C@H](Cc1cscn1)NC(=O)[C@H]1[C@@H](Cc2ccccc2)[C@@H]1C(=O)N1CCOCC1 | 7.57 | – | – | –
CC(C)C[C@H](O)[C@H](O)[C@H](CC1CCCCC1)NC(=O)[C@H](Cc1cscn1)NC(=O)[C@H](CC(=O)N1CCOCC1)Cc1ccccc1 | 6.82 | – | – | –
CC(C)C[C@H]1[C@@H](C(=O)N[C@@H](Cc2cscn2)C(=O)N[C@@H](CC2CCCCC2)[C@@H](O)[C@@H](O)CC(C)C)[C@@H]1C(=O)N1CCOCC1 | 7.72 | < 6.00 | – | 46
CC[C@@H]1[C@H](C(=O)N[C@@H](Cc2cscn2)C(=O)N[C@@H](CC2CCCCC2)[C@@H](O)[C@@H](O)CC(C)C)[C@H]1C(=O)N1CCOCC1 | 7.04 | – | – | –
CC(C)C[C@H](O)[C@H](O)[C@H](CC1CCCCC1)NC(=O)[C@H](Cc1cscn1)NC(=O)[C@@H]1[C@H](Cc2ccccc2)[C@H]1C(=O)N1CCOCC1 | 6.92 | – | – | –
CC(C)C[C@@H]1[C@H](C(=O)N[C@@H](Cc2cscn2)C(=O)N[C@@H](CC2CCCCC2)[C@@H](O)[C@@H](O)CC(C)C)[C@H]1C(=O)N1CCOCC1 | 7.48 | – | – | –
CC[C@H]1[C@H](C(=O)N[C@@H](Cc2cscn2)C(=O)N[C@@H](CC2CCCCC2)[C@@H](O)[C@@H](O)CC(C)C)[C@H]1C(=O)N1CCOCC1 | 6.70 | – | – | –
CC(C)C[C@H](O)[C@H](O)[C@H](CC1CCCCC1)NC(=O)[C@H](Cc1cscn1)NC(=O)[C@@H]1[C@@H](C(=O)N2CCOCC2)[C@H]1c1ccccc1 | 6.92 | – | – | –

The next compounds have a higher pIC50 (Renin [1]) than those just listed; values first:

pIC50 (Renin [1]) | pIC50 (Renin [2]) | half-life [3] [h] | inhibition (Renin (Homo sapiens)) [%] | Compound
9.15 | 7.70 | > 5 | – | CC(C)C[C@H](O)[C@H](O)[C@H](CC1CCCCC1)NC(=O)[C@H](Cc1cscn1)NC(=O)[C@H]1[C@H](C(=O)N2CCOCC2)[C@@H]1c1ccccc1
8.00 | 6.64 | – | – | CC[C@@H]1[C@@H](C(=O)N[C@@H](Cc2cscn2)C(=O)N[C@@H](CC2CCCCC2)[C@@H](O)[C@@H](O)CC(C)C)[C@@H]1C(=O)N1CCOCC1
9.33 | 7.27 | – | – | CC(C)C[C@H](O)[C@H](O)[C@H](CC1CCCCC1)NC(=O)[C@H](Cc1cscn1)NC(=O)C(Cc1ccccc1)Cc1ccccc1
8.68 | 7.39 | – | – | CC(C)C[C@@H]1[C@@H](C(=O)N[C@@H](Cc2cscn2)C(=O)N[C@@H](CC2CCCCC2)[C@@H](O)[C@@H](O)CC(C)C)[C@@H]1C(=O)N1CCOCC1
8.96 | 6.09 | – | – | CC(C)C[C@H](O)[C@H](O)[C@H](CC1CCCCC1)NC(=O)[C@H](Cc1cscn1)NC(=O)C1[C@@H](c2ccccc2)[C@H]1c1ccccc1 (stereo not given in full)
7.80 | 6.21 | – | – | CC[C@H]1[C@@H](C(=O)N[C@@H](Cc2cscn2)C(=O)N[C@@H](CC2CCCCC2)[C@@H](O)[C@@H](O)CC(C)C)[C@@H]1C(=O)N1CCOCC1
9.44 | 8.08 | – | – | CC(C)C[C@H](O)[C@H](O)[C@H](CC1CCCCC1)NC(=O)[C@H](Cc1cscn1)NC(=O)[C@@H](CC(=O)N1CCOCC1)Cc1ccccc1
8.62 | 6.52 | – | – | CCOC(=O)N[C@@H](Cc1ccc(I)cc1)C(=O)N[C@@H](CC(C)C)C(=O)N[C@@H](CC1CCCCC1)[C@@H](O)[C@@H](O)CC(C)C
8.00 | 6.43 | – | – | CC(C)C[C@H](O)[C@H](O)[C@H](CC1CCCCC1)NC(=O)[C@H](Cc1cscn1)NC(=O)[C@H]1[C@H](Cc2ccccc2)[C@@H]1C(=O)N1CCOCC1
